Measurements collected from several papers.
Observed: cell growth or viability

C[C@H](NC(=O)c1cccc2ccccc12)C(=O)Nc1ccccc1Oc1ccccc1 — IC50 (SK-N-FI): 3000 nM
C[C@H]1[C@H](C)CC[C@]2(C(=O)O)CC[C@]3(C)C(=CC[C@@H]4[C@@]5(C)CC[C@H](O)C(C)(C)[C@@H]5CC[C@]43C)[C@H]12 — IC50 (DLD-1; 48 h): 13000 nM
CC(C)n1ncnc1-c1cn2c(n1)-c1ccc(O[C@@H](C)C(N)=O)cc1OCC2 — IC50 (SW48; ATP luminescence; 96 h): 21 nM
COc1cc(Nc2nccc(-c3cnn4nc(OC)ccc34)n2)cc(C(F)(F)F)c1 — IC50 (NCI-H838; ATP luminescence): 470 nM
Nc1ccn([C@@H]2O[C@H](CO)[C@@H](O)C2(F)F)c(=O)n1 — IC50 (BXPC-3; MTT): 28 nM
CC(C)C[C@H](NC(=O)[C@H](Cc1ccccc1)NC(=O)c1cnccn1)B(O)O — IC50 (BEN; ATP luminescence): 68 nM
CCC[C@H](Nc1nc(-c2ccc(NC(=O)NCC)c(OC)c2)ncc1C)c1cccnc1 — IC50 (BXPC-3; fluorescence; 72 h): 37.1 nM
CCn1c(=O)c(-c2ccc(-c3cncs3)cc2Cl)cc2cnc(Nc3ccc(N4CCN(C)CC4)cc3)nc21 — IC50 (BXPC-3; MTT; 24 h): 3030 nM
Cc1nc(NC(=O)N2CCC[C@H]2C(N)=O)sc1-c1ccnc(C(C)(C)C(F)(F)F)c1 — IC50 (SW48; ATP luminescence; 96 h): 154 nM
CN(C)C/C=C/C(=O)Nc1cc2c(Nc3ccc(F)c(Cl)c3)ncnc2cc1O[C@H]1CCOC1 — IC50 (SW620/AD300; MTT; 72 h): 4300 nM
COc1cc([C@@H]2c3cc4c(cc3[C@@H](O[C@@H]3O[C@@H]5CO[C@@H](C)O[C@H]5[C@H](O)[C@H]3O)[C@H]3COC(=O)[C@H]23)OCO4)cc(OC)c1O — IC50 (DLD-1; fluorescence; 48 h): 1300 nM
CC[C@]1(O)C[C@H]2CN(CCc3c([nH]c4ccccc34)[C@@](C(=O)OC)(c3cc4c(cc3OC)N(C=O)[C@H]3[C@@](O)(C(=O)OC)[C@H](OC(C)=O)[C@]5(CC)C=CCN6CC[C@]43[C@@H]65)C2)C1 — IC50 (BXPC-3; fluorescence; 72 h): 2 nM
CN(C)CCCN1c2ccccc2Sc2ccc(Cl)cc21 — IC50 (human Hepatocyte): 26000 nM
C=C(C)C(=O)Nc1ccc(-c2c(-c3ccc(Oc4nccc(C)n4)c(F)c3)c3c(N)ncnc3n2C)cc1 — IC50 (MFE-296; ATP luminescence; 96 h): 9.96 nM
